Screening results from PubChem.
Only some compounds are listed: those with a hit (about 1.7% of all), similar ones and a draw of the others.
HNF4A DNA FP: change in binding of human HNF4A to DNA, primary screen, biochemical, fluorescence polarization, FITC-DNA | Hepatocyte nuclear factor 4-alpha (Homo sapiens), P41235 | 1 h | activity change, % at 10 µM | 360,000 tested, 0.3% active; in the data active = activity change above about 30%, passing the limit was not always enough
Rpn11 inh: Rpn11 (PSMD14) deubiquitinase inhibitors, primary screen, biochemical, fluorescence polarization, uHTS. 26S proteasome non-ATPase regulatory subunit 14 (Homo sapiens), O00487. human 26S proteasome, Ub4-pepOG fluorescence polarization; 20S core pre-blocked with epoxomicin. inhibition, % at 20 µM. 360,000 tested, 0.59% active. AID 588493, 2011;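 active = inhibition at 20 µM, scaled to each plate's controls, above about 33%, limit read from the data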
TPT1 inh: Candida albicans TPT1 enzyme inhibitors, primary screen, biochemical, fluorescence polarization; recombinant caTPT1, FP RNA substrate dephosphorylation; AID 1962, 2009; 300,000 tested, 0.81% active; tRNA 2'-phosphotransferase TPT1 (Candida albicans SC5314); inhibition, % at 5 µM;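 active = inhibition above the mean of all tested compounds plus 3 SD, set per screening campaign, cut at about 24% in these data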
IDE act: human IDE activators in live cells, primary screen, fluorescence polarization, HEK cells, FAbeta-B substrate | Insulin-degrading enzyme (Homo sapiens), P14735 | FAbeta-B cleavage; 0% vehicle, 100% cell-free pure enzyme wells | activation, % at 5.96 µM | 340,000 tested, 0.073% active;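 active = activation above the mean of all tested compounds plus 3 SD, set per screening campaign, cut at about 17% in these data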
IDE inh: human IDE inhibitors in live cells, primary screen, fluorescence polarization, HEK cells, FAbetaB substrate. Insulin-degrading enzyme (Homo sapiens), P14735. FAbetaB cleavage. inhibition, % at 5.59 µM. 320,000 tested, 0.41% active. AID 434962, 2010;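 active = percent inhibition above the average of all tested compounds plus 3 SD, set per screening campaign, cut at about 16% in these data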;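 note: IDE supplied by intact live HEK cells; FP after avidin binding of uncleaved biotin substrate so inhibition keeps polarization high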
CSN deneddyl inh: inhibitors of CSN-mediated cullin deneddylation, primary screen, biochemical, fluorescence polarization, uHTS; COP9 signalosome complex subunit 5 (Homo sapiens), Q92905; 360,000 tested, 0.38% active; Purified CSN, SCF-Nedd8-OG deneddylation; inhibition, % at 12.5 µM;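 active = pattern-corrected inhibition above about 35%, with an unprinted fluorescence ratio check between 0.5 and 1.5, limit read from the data, passing the limit was not always enough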
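Assay system: purified human Csn5 enzyme expressed in HEK293T cells; Input: 0.24 nM Csn5 enzyme, final concentration; Reagent: 10 nM SCFSkp2-Nedd8OG; Compound dosing: 12.5 µM single point; Times: reaction 90 min, room temperature; Technique: fluorescence polarization readout.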
Rpn11 inh conf: Rpn11 (PSMD14) deubiquitinase inhibitors, confirmation, biochemical, fluorescence polarization, single concentration. shares compounds with Rpn11 inh. purified human 26S proteasome, Ub4-pepOG fluorescence polarization; proteasome pretreated with epoxomicin. inhibition, % at 20 µM. 1,900 tested, 29% active. AID 602318, 2012
MMP-2 counter: MMP-2 enzyme inhibition, confirmation, counter-screen for RPN11 inhibitor project, biochemical, fluorescence, single concentration; recombinant MMP-2, FRET peptide cleavage fluorescence; AID 602330, 2012; shares compounds with Rpn11 inh; inhibition, % at 20 µM; 1,900 tested, 4% active;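 note: human MMP-2 activated beforehand with APMA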
Thrombin FP: bovine thrombin protease inhibition, confirmation, counter-screen for Rpn11 inhibitor project, biochemical, fluorescence polarization, single concentration. shares compounds with Rpn11 inh. bovine thrombin cleavage of Ub4-pepOG. inhibition, % at 20 µM. 1,900 tested, 13% active;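 active = mean inhibition at least 40% at 20 µM, or signal 3 deviations below plate average, so some actives read negative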
Each line names hits and unclear results; the compound was inactive in the other large screens (follow-up assays come after a bar, where shown); ! = repeats disagree. Cut-off read from the data, not from the text of the source, unless noted: active = inhibition above about 40%; inactive = the rest.

COc1ccccc1N1CCN(C(=O)Nc2cccc(Cl)c2)CC1	none
CCC(CO)Oc1cc(NC(=O)c2ccc(N)cc2)c2ncn(C(C)C)c2c1 (stereo not given)	Rpn11 inh 43.2 (no result: TPT1 inh) | Rpn11 inh conf 44.4 | MMP-2 counter inactive | Thrombin FP inactive
CCCCn1c(NC(=O)CC)c(C#N)c2nc3ccccc3nc21	Rpn11 inh 189.4 | Rpn11 inh conf inactive | MMP-2 counter inactive | Thrombin FP inactive
c1ccc(Cn2c(SCc3nc4ccccc4s3)nnc2-c2ccco2)cc1	Rpn11 inh 74, CSN deneddyl inh 45 | Rpn11 inh conf inactive | MMP-2 counter inactive | Thrombin FP inactive
Cc1ccc2[nH]c3c(Cl)ncnc3c2c1	none (no result: IDE act)
COc1ccc2cc(-c3csc(-c4cccnc4)n3)ccc2c1	Rpn11 inh 65.3 | Rpn11 inh conf inactive | MMP-2 counter inactive | Thrombin FP inactive
COc1ccc(-c2csc3nc[nH]c(=O)c23)cc1OC	none
Cc1ccc(Cn2ncc3c(N4CCN(c5ccc(C)cc5)CC4)ncnc32)cc1	Rpn11 inh 101.6 | Rpn11 inh conf inactive | MMP-2 counter inactive | Thrombin FP inactive
CCc1cccc(CC)c1NC(=O)CN1CC(C)SC1=NC1CCCCC1 (stereo not given)	Rpn11 inh 61 | Rpn11 inh conf inactive | MMP-2 counter inactive | Thrombin FP inactive
CCc1nc2c(OCc3ccc(F)c(F)c3)cccn2c1N(C)C(=O)c1ccc(OC)cc1	none (no result: TPT1 inh, IDE act, IDE inh)
CCOC(=O)N1CCN(C(=O)c2cccn3c(=O)c4cc(Br)ccc4nc23)CC1	none
CCc1ccc(O)c(N=Cc2cccc(C)c2O)c1	Rpn11 inh 44 | Rpn11 inh conf 43 | MMP-2 counter inactive | Thrombin FP inactive
O=C(c1ccccc1NS(=O)(=O)c1ccc([N+](=O)[O-])cc1[N+](=O)[O-])N1O[C@@H]2C=C[C@H]1C2	none (no result: TPT1 inh, IDE inh)
O=C(Nc1ccc2nn(-c3ccccc3)nc2c1)c1ccc(Br)o1	Rpn11 inh 45 | Rpn11 inh conf inactive | MMP-2 counter inactive | Thrombin FP inactive
COc1ccc2oc(C(=O)Nc3nc(-c4ccccn4)cs3)c(C)c2c1	Rpn11 inh 42 | Rpn11 inh conf 52 | MMP-2 counter inactive | Thrombin FP inactive
CC(C)CCNC(=O)c1cc(S(=O)(=O)N2CCC3(CC2)OCCO3)ccc1F	none (no result: TPT1 inh, IDE act, IDE inh)
CC(OC(=O)c1cccs1)C(=O)NC1CC1 (stereo not given)	Rpn11 inh 38 | Rpn11 inh conf inactive | MMP-2 counter inactive | Thrombin FP inactive
O=C(Nc1ccc(Nc2ccccc2)cc1)c1ccc(Cl)cc1	none
O=c1cc(-c2ccc(Cl)cc2)[nH][nH]1	Rpn11 inh 110 | Rpn11 inh conf inactive | MMP-2 counter inactive | Thrombin FP inactive
CC(=O)c1ccc(N/C=C\C(=O)c2ccc(C)cc2)cc1	none
COc1ccc(CN2C(=O)CN(S(C)(=O)=O)CC2(C)C(=O)NC(C)C)cc1OC (stereo not given)	none (no result: Rpn11 inh, TPT1 inh, IDE act, IDE inh)
CCN1C(=O)/C(=C/c2ccc(C)s2)NC1=S	none
